Measured values taken from ChEMBL document CHEMBL1134907, “An improved synthesis of the C-linked glucuronide of N-(4-hydroxyphenyl)retinamide” (Bioorg Med Chem Lett, 2002).

Legend:
RARα = RARα (Homo sapiens, UniProt P10276); test: Binding affinity for retinoic acid receptor RAR alpha
RARβ = RARβ (Homo sapiens, UniProt P10826); test: Binding affinity for retinoic acid receptor RAR beta
Rattus norvegicus [1] = species on record: Rattus norvegicus; test: Percentage change in DMBA-induced mammary tumor in rats;no new tumors, partial regression in 6/8 tumors; format: functional
Summary of the method: (§1)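 Rats bearing mammary tumors induced by dimethylbenz[a]anthracene (DMBA) 50 days earlier were fed the treatment retinoid in the diet for 10 days. Each group had three tumor-bearing rats, which were killed after the 10 days. Every tumor on each rat was measured to estimate the mean tumor volume for the group.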

Rattus norvegicus [2] = test: Mean number of tumors/rat after retinoid dose of 2 mmol/kg diet; format: functional
Rattus norvegicus [3] = test: Percentage of rats with tumor after retinoid dose of 2 mmol/kg diet; format: functional
Rattus norvegicus [4] = test: Latency in DMBA-induced mammary tumor in rat after retinoid dose of 2 mmol/kg diet; format: functional
Rattus norvegicus [5] = test: Final DMBA-induced mammary tumor volume in rat after retinoid treatment at 2 mmol/kg diet; format: functional; summary of the method: as §1
Rattus norvegicus [6] = test: Initial DMBA-induced mammary tumor volume in rat after retinoid treatment at 2 mmol/kg diet; format: functional; summary of the method: as §1
Rattus norvegicus [7] = species on record: Rattus norvegicus; test: Percentage change in DMBA-induced mammary tumor in rats; no new tumors, partial regression in 10/10 tumors; format: functional; summary of the method: as §1
RARγ = RARγ (Homo sapiens, UniProt P13631); test: Binding affinity for retinoic acid receptor RAR gamma
Sequence of RARγ (P13631 whole entry, looked up): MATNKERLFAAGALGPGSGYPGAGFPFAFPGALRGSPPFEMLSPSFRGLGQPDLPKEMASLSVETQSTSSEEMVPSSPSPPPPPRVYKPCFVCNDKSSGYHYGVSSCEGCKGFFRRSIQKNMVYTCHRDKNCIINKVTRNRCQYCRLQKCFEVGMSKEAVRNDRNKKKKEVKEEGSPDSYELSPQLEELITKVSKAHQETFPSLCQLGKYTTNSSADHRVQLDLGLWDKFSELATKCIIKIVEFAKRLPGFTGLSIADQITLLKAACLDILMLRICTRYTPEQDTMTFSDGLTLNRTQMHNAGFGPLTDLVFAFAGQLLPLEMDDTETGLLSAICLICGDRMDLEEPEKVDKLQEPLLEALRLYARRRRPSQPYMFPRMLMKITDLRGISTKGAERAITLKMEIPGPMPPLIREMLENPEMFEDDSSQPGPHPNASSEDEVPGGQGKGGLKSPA

Rattus norvegicus [8] = species on record: Rattus norvegicus; test: Percentage change in DMBA-induced mammary tumor in rats;Two new tumors, partial regression in 10/14 tumors; format: functional; summary of the method: as §1

Sequence of RARα (P10276 whole entry, looked up): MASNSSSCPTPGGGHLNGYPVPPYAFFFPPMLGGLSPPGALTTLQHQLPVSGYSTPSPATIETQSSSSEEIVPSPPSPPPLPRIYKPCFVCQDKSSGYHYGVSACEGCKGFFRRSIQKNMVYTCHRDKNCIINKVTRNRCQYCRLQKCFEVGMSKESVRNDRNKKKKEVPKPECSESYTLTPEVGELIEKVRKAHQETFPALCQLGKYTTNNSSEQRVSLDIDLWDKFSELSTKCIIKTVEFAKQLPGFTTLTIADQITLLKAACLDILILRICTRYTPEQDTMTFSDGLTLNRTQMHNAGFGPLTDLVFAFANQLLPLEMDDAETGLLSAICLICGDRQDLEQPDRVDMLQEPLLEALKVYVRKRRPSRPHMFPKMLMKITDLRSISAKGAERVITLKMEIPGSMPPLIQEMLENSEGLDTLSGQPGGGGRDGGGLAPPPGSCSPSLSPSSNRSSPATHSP
Sequence of RARβ (P10826 whole entry, looked up): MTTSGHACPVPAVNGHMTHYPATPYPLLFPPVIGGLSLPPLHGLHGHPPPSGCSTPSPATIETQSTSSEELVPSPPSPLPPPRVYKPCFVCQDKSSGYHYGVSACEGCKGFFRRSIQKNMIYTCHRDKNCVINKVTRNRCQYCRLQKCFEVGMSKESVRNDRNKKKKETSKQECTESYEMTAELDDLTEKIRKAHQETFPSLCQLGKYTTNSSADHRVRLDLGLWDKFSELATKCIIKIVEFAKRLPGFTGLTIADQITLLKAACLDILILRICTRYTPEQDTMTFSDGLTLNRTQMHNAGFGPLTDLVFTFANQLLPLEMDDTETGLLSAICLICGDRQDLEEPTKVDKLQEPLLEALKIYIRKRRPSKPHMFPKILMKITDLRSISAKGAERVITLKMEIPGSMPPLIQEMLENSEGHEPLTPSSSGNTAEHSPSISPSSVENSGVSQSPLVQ

Ki (RARα)	Ki (RARβ)	Ki (RARγ)	Structure (SMILES)	Change (Rattus norvegicus [1])	Activity (Rattus norvegicus [2])	Activity (Rattus norvegicus [3])	Mean tumor atency (Rattus norvegicus [4])	Tumor volume (Rattus norvegicus [5])	Tumor volume (Rattus norvegicus [6])	Change (Rattus norvegicus [7])	Change (Rattus norvegicus [8])
> 2200 nM	> 6000 nM		CC1=C(/C=C/C(C)=C/C=C/C(C)=C/C(=O)Nc2ccc(CC3OC(C(=O)O)C(O)C(O)C3O)cc2)C(C)(C)CCC1 (stereo not drawn)	-21%	0.36	27%	55 days	0.23 cm*3	0.29 cm*3		
			CC1=C(/C=C/C(C)=C/C=C/C(C)=C/C(=O)O)C(C)(C)CCC1 [TRETINOIN]					0.56 cm*3	0.94 cm*3	-40%	
> 2200 nM	> 2800 nM	> 6000 nM	CC1=C(/C=C/C(C)=C/C=C/C(C)=C/C(=O)Nc2ccc(O)cc2)C(C)(C)CCC1 [FENRETINIDE]					0.12 cm*3	0.16 cm*3		-25%
> 2200 nM	> 2800 nM	> 6000 nM	CC1=C(/C=C/C(C)=C/C=C/C(C)=C/C(=O)Nc2ccc(O[C@@H]3O[C@@H](C(=O)O)[C@@H](O)[C@H](O)[C@@H]3O)cc2)C(C)(C)CCC1		0.71	57%	48 days				
